Key:
Bone [1] = assay: Drug uptake in overnight fasted Sprague-Dawley rat bone at 9 to 11 MBq, iv at 55 to 115 mins by microPET analysis; type: ADME, organism-based, Bone element; details: in vivo
Method in brief: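 Overnight-fasted female Sprague-Dawley rats under isoflurane were scanned by microPET/CT after tail-vein tracer. Dynamic acquisition over the upper thorax ran for 50 min, then a static whole-body scan from 55–115 min p.i. 2–5 rats per tracer; preliminary, representative images.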

Liver [2] = assay: Drug uptake in overnight fasted Sprague-Dawley rat liver at 9 to 11 MBq, iv at 5 mins by microPET analysis; type: ADME, organism-based; details: in vivo
Method in brief: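 Female rats fasted overnight, under isoflurane. 18F-labelled tracer (9–11 MBq) given into a tail vein. Dynamic PET acquisition over the upper thorax for 50 min, then a static whole-body scan 55–115 min post-injection. 2–5 rats per tracer.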

Muscle tissue [3] = assay: Biodistribution in overnight fasted Sprague-Dawley rat muscle aqueous fraction at 0.7 to 1.4 MBq, iv preincubated with POCA for 2 hrs before compound administration measured at 120 mins post treatment by Folch-type extraction method; type: ADME, organism-based; details: in vivo
Method in brief: (§1)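 Female Sprague-Dawley rats, fasted overnight, under isoflurane (3.5% induction, 1.5% maintenance). [18F] tracer in 0.5–1.0% BSA/saline was given by tail vein. POCA group: 30 mg/kg i.p. 120 min before tracer. About 0.5 g tissue was homogenized and sonicated in chloroform/methanol (2:1) at 0 °C, then 40% urea and 5% H2SO4 were added and spun 10 min at 1,800 g. Aqueous, organic and pellet fractions were counted as % of total.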

Liver [4] = assay: Biodistribution in overnight fasted Sprague-Dawley rat liver pellet fraction at 0.7 to 1.4 MBq, iv preincubated with POCA for 2 hrs before compound administration measured at 120 mins post treatment by Folch-type extraction method; type: ADME, organism-based; details: in vivo; method in brief: as §1
Liver [5] = assay: Biodistribution in overnight fasted Sprague-Dawley rat liver organic fraction at 0.7 to 1.4 MBq, iv preincubated with POCA for 2 hrs before compound administration measured at 120 mins post treatment by Folch-type extraction method; type: ADME, organism-based; details: in vivo; method in brief: as §1
Heart [6] = assay: Biodistribution in overnight fasted Sprague-Dawley rat heart organic fraction at 0.7 to 1.4 MBq, iv preincubated with POCA for 2 hrs before compound administration measured at 120 mins post treatment by Folch-type extraction method; type: ADME, organism-based; details: in vivo; method in brief: as §1
Liver [7] = assay: Biodistribution in overnight fasted Sprague-Dawley rat liver pellet fraction at 0.7 to 1.4 MBq, iv at 120 mins by Folch-type extraction method; type: ADME, organism-based; details: in vivo, 2 h; method in brief: as §1
Liver [8] = assay: Biodistribution in overnight fasted Sprague-Dawley rat liver organic fraction at 0.7 to 1.4 MBq, iv at 120 mins by Folch-type extraction method; type: ADME, organism-based; details: in vivo, 2 h; method in brief: as §1
Heart [9] = assay: Biodistribution in overnight fasted Sprague-Dawley rat heart pellet fraction at 0.7 to 1.4 MBq, iv at 120 mins by Folch-type extraction method; type: ADME, organism-based; details: in vivo, 2 h; method in brief: as §1
Heart [10] = assay: Biodistribution in overnight fasted Sprague-Dawley rat heart organic fraction at 0.7 to 1.4 MBq, iv at 120 mins by Folch-type extraction method; type: ADME, organism-based; details: in vivo, 2 h; method in brief: as §1
Heart [11] = assay: Biodistribution in overnight fasted Sprague-Dawley rat heart aqueous fraction at 0.7 to 1.4 MBq, iv at 120 mins by Folch-type extraction method; type: ADME, organism-based; details: in vivo, 2 h; method in brief: as §1
Muscle tissue [12] = assay: Biodistribution in overnight fasted Sprague-Dawley rat muscle pellet fraction at 0.7 to 1.4 MBq, iv preincubated with POCA for 2 hrs before compound administration measured at 30 mins post treatment by Folch-type extraction method; type: ADME, organism-based; details: in vivo, 0.5 h; method in brief: as §1
Muscle tissue [13] = assay: Biodistribution in overnight fasted Sprague-Dawley rat muscle aqueous fraction at 0.7 to 1.4 MBq, iv preincubated with POCA for 2 hrs before compound administration measured at 30 mins post treatment by Folch-type extraction method; type: ADME, organism-based; details: in vivo, 0.5 h; method in brief: as §1
Liver [14] = assay: Biodistribution in overnight fasted Sprague-Dawley rat liver aqueous fraction at 0.7 to 1.4 MBq, iv preincubated with POCA for 2 hrs before compound administration measured at 30 mins post treatment by Folch-type extraction method; type: ADME, organism-based; details: in vivo, 0.5 h; method in brief: as §1
Heart [15] = assay: Biodistribution in overnight fasted Sprague-Dawley rat heart pellet fraction at 0.7 to 1.4 MBq, iv preincubated with POCA for 2 hrs before compound administration measured at 30 mins post treatment by Folch-type extraction method; type: ADME, organism-based; details: in vivo, 0.5 h; method in brief: as §1
Heart [16] = assay: Biodistribution in overnight fasted Sprague-Dawley rat heart aqueous fraction at 0.7 to 1.4 MBq, iv preincubated with POCA for 2 hrs before compound administration measured at 30 mins post treatment by Folch-type extraction method; type: ADME, organism-based; details: in vivo, 0.5 h; method in brief: as §1
Heart [17] = assay: Biodistribution in overnight fasted Sprague-Dawley rat heart organic fraction at 0.7 to 1.4 MBq, iv at 30 mins by Folch-type extraction method; type: ADME, organism-based; details: in vivo, 0.5 h; method in brief: as §1
Bone [18] = assay: Drug uptake in overnight fasted Sprague-Dawley rat bone at 0.7 to 1.4 MBq, iv preincubated with POCA for 2 hrs before compound administration measured at 120 mins post treatment; type: ADME, organism-based, Bone element; details: in vivo
Method in brief: (§2)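 Overnight-fasted female Sprague-Dawley rats under isoflurane received the [18F] tracer in 0.5–1.0% BSA/saline by tail vein. POCA group: 30 mg/kg i.p. 2 h before tracer. Tissues were excised at 30 or 120 min, weighed and gamma-counted with decay correction. Uptake = % dose kg/g, i.e. CPM tissue × body wt (kg) × 100 / (tissue wt (g) × CPM dose). n = 5–6.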

Liver [19] = assay: Drug uptake in overnight fasted Sprague-Dawley rat liver at 0.7 to 1.4 MBq, iv preincubated with POCA for 2 hrs before compound administration measured at 120 mins post treatment; type: ADME, organism-based; details: in vivo
Method in brief: (§3)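 Female rats fasted overnight, under isoflurane (3.5% induction, 1.5% maintenance). 18F-labelled tracer formulated in 0.5–1.0% BSA/saline, injected via tail vein. Tissues harvested at 30 or 120 min, weighed, gamma-counted, decay-corrected. Uptake expressed as % dose kg/g, i.e. tissue CPM × body wt (kg) × 100 / (tissue wt (g) × dose CPM). POCA groups received 30 mg/kg i.p. 2 h before tracer. n = 5–6.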

Heart [20] = assay: Drug uptake in overnight fasted Sprague-Dawley rat heart at 0.7 to 1.4 MBq, iv preincubated with POCA for 2 hrs before compound administration measured at 120 mins post treatment; type: ADME, organism-based; details: in vivo; method in brief: as §3
Bone [21] = assay: Drug uptake in overnight fasted Sprague-Dawley rat bone at 0.7 to 1.4 MBq, iv at 120 mins; type: ADME, organism-based, Bone element; details: in vivo, 2 h; method in brief: as §2
Brain = assay: Drug uptake in overnight fasted Sprague-Dawley rat brain at 0.7 to 1.4 MBq, iv at 120 mins; type: ADME, organism-based; details: in vivo, 2 h; method in brief: as §2
Kidney [22] = assay: Drug uptake in overnight fasted Sprague-Dawley rat kidney at 0.7 to 1.4 MBq, iv at 120 mins; type: ADME, organism-based; details: in vivo, 2 h; method in brief: as §3
Liver [23] = assay: Drug uptake in overnight fasted Sprague-Dawley rat liver at 0.7 to 1.4 MBq, iv at 120 mins; type: ADME, organism-based; details: in vivo, 2 h; method in brief: as §3
Kidney [24] = assay: Drug uptake in overnight fasted Sprague-Dawley rat kidney at 0.7 to 1.4 MBq, iv preincubated with POCA for 2 hrs before compound administration measured at 30 mins post treatment; type: ADME, organism-based; details: in vivo, 0.5 h; method in brief: as §3
Bone [25] = assay: Drug uptake in overnight fasted Sprague-Dawley rat bone at 0.7 to 1.4 MBq, iv at 30 mins; type: ADME, organism-based, Bone element; details: in vivo, 0.5 h; method in brief: as §2
Kidney [26] = assay: Drug uptake in overnight fasted Sprague-Dawley rat kidney at 0.7 to 1.4 MBq, iv at 30 mins; type: ADME, organism-based; details: in vivo, 0.5 h; method in brief: as §3
Heart [27] = assay: Drug uptake in overnight fasted Sprague-Dawley rat heart at 0.7 to 1.4 MBq, iv at 30 mins; type: ADME, organism-based; details: in vivo, 0.5 h; method in brief: as §3

## O=C(O)CCSCCCCCCCCCCCCCC[18F]
Bone [1]
  Drug uptake: Active
Liver [2]
  Drug uptake: Active
Muscle tissue [3]
  Drug uptake: 9.12%
Liver [4]
  Drug uptake: 22.07%
Liver [5]
  Drug uptake: 67.69%
Heart [6]
  Drug uptake: 74.91%
Liver [7]
  Drug uptake: 36.13%
Liver [8]
  Drug uptake: 55.69%
Heart [9]
  Drug uptake: 71.45%
Heart [10]
  Drug uptake: 26.14%
Heart [11]
  Drug uptake: 2.39%
Muscle tissue [12]
  Drug uptake: 27.04%
Muscle tissue [13]
  Drug uptake: 25.8%
Liver [14]
  Drug uptake: 31.69%
Heart [15]
  Drug uptake: 24.67%
Heart [16]
  Drug uptake: 7.73%
Heart [17]
  Drug uptake: 17.29%
Bone [18]
  Drug uptake: 0.4042 %IDKg/g
Liver [19]
  Drug uptake: 0.1341 %IDKg/g
Heart [20]
  Drug uptake: 0.1025 %IDKg/g
Bone [21]
  Drug uptake: 0.2934 %IDKg/g
Brain
  Drug uptake: 0.0143 %IDKg/g
Kidney [22]
  Drug uptake: 0.0726 %IDKg/g
Liver [23]
  Drug uptake: 0.3759 %IDKg/g
Kidney [24]
  Drug uptake: 0.235 %IDKg/g
Bone [25]
  Drug uptake: 0.2309 %IDKg/g
Kidney [26]
  Drug uptake: 0.1872 %IDKg/g
Heart [27]
  Drug uptake: 0.314 %IDKg/g

## O=C(O)CCCCSCCCCCCCCCCCC[18F]
Bone [1]
  Drug uptake: Active
Liver [2]
  Drug uptake: Active
Muscle tissue [3]
  Drug uptake: 9.3%
Liver [4]
  Drug uptake: 27.76%
Liver [5]
  Drug uptake: 64.78%
Heart [6]
  Drug uptake: 74.2%
Liver [7]
  Drug uptake: 54.58%
Liver [8]
  Drug uptake: 35.26%
Heart [9]
  Drug uptake: 67.39%
Heart [10]
  Drug uptake: 28.56%
Heart [11]
  Drug uptake: 4.03%
Muscle tissue [12]
  Drug uptake: 48.85%
Muscle tissue [13]
  Drug uptake: 7.7%
Liver [14]
  Drug uptake: 10.75%
Heart [15]
  Drug uptake: 32.16%
Heart [16]
  Drug uptake: 3.84%
Heart [17]
  Drug uptake: 25.81%
Bone [18]
  Drug uptake: 0.2104 %IDKg/g
Liver [19]
  Drug uptake: 0.419 %IDKg/g
Heart [20]
  Drug uptake: 0.2288 %IDKg/g
Bone [21]
  Drug uptake: 0.2467 %IDKg/g
Brain
  Drug uptake: 0.022 %IDKg/g
Kidney [22]
  Drug uptake: 0.1629 %IDKg/g
Liver [23]
  Drug uptake: 0.7548 %IDKg/g
Kidney [24]
  Drug uptake: 0.3441 %IDKg/g
Bone [25]
  Drug uptake: 0.1171 %IDKg/g
Kidney [26]
  Drug uptake: 0.2095 %IDKg/g
Heart [27]
  Drug uptake: 0.4413 %IDKg/g

## O=C(O)CCSCCCC/C=C\CCCCCCCC[18F]
Bone [1]
  Drug uptake: Active
Liver [2]
  Drug uptake: Active
Muscle tissue [3]
  Drug uptake: 11.37%
Liver [4]
  Drug uptake: 23.82%
Liver [5]
  Drug uptake: 68.06%
Heart [6]
  Drug uptake: 66.66%
Liver [7]
  Drug uptake: 59.56%
Liver [8]
  Drug uptake: 34.75%
Heart [9]
  Drug uptake: 88.78%
Heart [10]
  Drug uptake: 9.34%
Heart [11]
  Drug uptake: 1.86%
Muscle tissue [12]
  Drug uptake: 32.74%
Muscle tissue [13]
  Drug uptake: 24.06%
Liver [14]
  Drug uptake: 16.3%
Heart [15]
  Drug uptake: 23.8%
Heart [16]
  Drug uptake: 10.15%
Heart [17]
  Drug uptake: 8.46%
Bone [18]
  Drug uptake: 0.299 %IDKg/g
Liver [19]
  Drug uptake: 0.1666 %IDKg/g
Heart [20]
  Drug uptake: 0.076 %IDKg/g
Bone [21]
  Drug uptake: 0.461 %IDKg/g
Brain
  Drug uptake: 0.0215 %IDKg/g
Kidney [22]
  Drug uptake: 0.1244 %IDKg/g
Liver [23]
  Drug uptake: 0.8488 %IDKg/g
Kidney [24]
  Drug uptake: 0.1932 %IDKg/g
Bone [25]
  Drug uptake: 0.1531 %IDKg/g
Kidney [26]
  Drug uptake: 0.2035 %IDKg/g
Heart [27]
  Drug uptake: 0.7028 %IDKg/g

## O=C(O)CCSCCCCCCCCCCCC[18F]
Bone [1]
  Drug uptake: Active
Liver [2]
  Drug uptake: Active
Muscle tissue [3]
  Drug uptake: 19.16%
Liver [4]
  Drug uptake: 38.47%
Liver [5]
  Drug uptake: 50%
Heart [6]
  Drug uptake: 67.98%
Liver [7]
  Drug uptake: 63.27%
Liver [8]
  Drug uptake: 31.39%
Heart [9]
  Drug uptake: 76.93%
Heart [10]
  Drug uptake: 18.88%
Heart [11]
  Drug uptake: 4.17%
Muscle tissue [12]
  Drug uptake: 32.63%
Muscle tissue [13]
  Drug uptake: 25.13%
Liver [14]
  Drug uptake: 20.23%
Heart [15]
  Drug uptake: 32.81%
Heart [16]
  Drug uptake: 15.28%
Heart [17]
  Drug uptake: 38.56%
Bone [18]
  Drug uptake: 0.6549 %IDKg/g
Liver [19]
  Drug uptake: 0.4433 %IDKg/g
Heart [20]
  Drug uptake: 0.1042 %IDKg/g
Bone [21]
  Drug uptake: 0.3143 %IDKg/g
Brain
  Drug uptake: 0.0154 %IDKg/g
Kidney [22]
  Drug uptake: 0.1014 %IDKg/g
Liver [23]
  Drug uptake: 0.47 %IDKg/g
Kidney [24]
  Drug uptake: 0.2477 %IDKg/g
Bone [25]
  Drug uptake: 0.235 %IDKg/g
Kidney [26]
  Drug uptake: 0.209 %IDKg/g
Heart [27]
  Drug uptake: 0.589 %IDKg/g
